One block for each molecule: values may come before it. Residues, ends and D or L forms follow the SMILES beside them. *: point of attachment. Cbz = O=C(OCc1ccccc1)*; CH2F = FC*
Key:
[1] = system: DNA fragmentation in thymocytes; experiment: DNA fragmentation; type: in vivo, rat; details: for Percentage of subdiploid cells (±SE): thymus 24 h
Method in brief: (§1)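 CLP then followed: the ligated cecum was pierced through and through with a 20-gauge cannula and a silk thread was left in place for leakage. Shams had the cecum exteriorized only. Rats got 1 c.c. saline s.c., then a 2 ml/kg i.v. bolus of vehicle or test compound and 2 ml/h/kg infusion for 24 h. In the titration, doses were 0–10 mg/kg/h with one rat per dose. Thymus taken 24 h post-surgery.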

[2] = target: T1, Recombinant human caspase-10 (Homo sapiens, UniProt Q92851); experiment: M867 potency against recombinant human caspase-10; type: biochemical
T1 sequence (Q92851 220-415 limits assumed): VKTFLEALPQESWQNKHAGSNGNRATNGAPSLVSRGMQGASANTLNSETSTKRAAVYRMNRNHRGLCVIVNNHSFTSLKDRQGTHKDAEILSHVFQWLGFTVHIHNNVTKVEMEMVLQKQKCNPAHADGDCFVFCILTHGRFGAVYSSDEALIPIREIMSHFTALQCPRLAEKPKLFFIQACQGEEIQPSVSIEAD
T1 sequence (Q92851 416-521 limits assumed): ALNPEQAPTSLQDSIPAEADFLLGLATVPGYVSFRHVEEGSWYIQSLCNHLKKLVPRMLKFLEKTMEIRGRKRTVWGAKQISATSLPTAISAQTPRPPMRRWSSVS

[3] = system: DNA fragmentation in cultured primary rat thymocytes; experiment: DNA fragmentation; type: cell-based
Method in brief: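 Thymocytes were cultured for 24 h at 10 × 10^6 cells/ml in CytoSF4 plus l-glutamine and antibiotics, with test compound at a range of concentrations. Cells fixed 30 min on ice in 70% EtOH and stained in PBS/0.1% Triton X-100/RNase A/25 μg/ml PI. Subdiploid DNA by flow cytometry, 20,000 events, duplicate samples, debris gated out on forward scatter. IC50 by 4-parameter fit.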

[4] = target: T2, Recombinant human caspase-1 (Homo sapiens, UniProt P29466); experiment: M867 potency against recombinant human caspase-1; type: biochemical
T2 sequence (P29466 120-297 limits assumed): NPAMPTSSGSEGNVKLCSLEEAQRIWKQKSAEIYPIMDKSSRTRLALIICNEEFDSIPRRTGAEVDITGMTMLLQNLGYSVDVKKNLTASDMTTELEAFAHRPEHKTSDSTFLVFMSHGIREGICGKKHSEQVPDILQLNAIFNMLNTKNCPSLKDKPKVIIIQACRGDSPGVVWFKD
T2 sequence (P29466 317-404 limits assumed): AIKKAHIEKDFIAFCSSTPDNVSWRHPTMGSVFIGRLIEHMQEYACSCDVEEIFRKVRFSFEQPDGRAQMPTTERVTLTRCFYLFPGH

[5] = target: Recombinant human caspase-8 (Homo sapiens, UniProt Q14790); experiment: M867 potency against recombinant human caspase-8; type: biochemical
Chain of Recombinant human caspase-8 (Q14790 217-374 limits assumed): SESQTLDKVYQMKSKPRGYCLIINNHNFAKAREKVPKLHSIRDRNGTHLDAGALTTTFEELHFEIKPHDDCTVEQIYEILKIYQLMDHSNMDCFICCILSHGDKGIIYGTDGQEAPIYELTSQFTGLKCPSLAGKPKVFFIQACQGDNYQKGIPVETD
Chain of Recombinant human caspase-8 (Q14790 385-479 limits assumed): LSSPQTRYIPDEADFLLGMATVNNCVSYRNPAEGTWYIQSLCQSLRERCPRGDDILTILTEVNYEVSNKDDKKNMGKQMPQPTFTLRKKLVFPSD

[6] = target: T3, Recombinant human caspase-7 (Homo sapiens, UniProt P55210); experiment: M867 potency against recombinant human caspase-7; type: biochemical
T3 sequence (P55210 24-198 limits assumed): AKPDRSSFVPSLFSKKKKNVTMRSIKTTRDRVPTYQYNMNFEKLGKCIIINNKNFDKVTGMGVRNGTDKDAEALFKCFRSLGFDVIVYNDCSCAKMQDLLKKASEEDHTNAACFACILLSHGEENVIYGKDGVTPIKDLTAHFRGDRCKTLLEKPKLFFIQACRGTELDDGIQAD
T3 sequence (P55210 207-303 limits assumed): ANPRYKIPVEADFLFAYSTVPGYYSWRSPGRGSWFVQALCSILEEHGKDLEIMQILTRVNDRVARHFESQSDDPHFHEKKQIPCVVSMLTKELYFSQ

[7] = target: T4, Recombinant human caspase-2 (Homo sapiens, UniProt P42575); experiment: M867 potency against recombinant human caspase-2; type: biochemical
T4 sequence (P42575 170-325 limits assumed): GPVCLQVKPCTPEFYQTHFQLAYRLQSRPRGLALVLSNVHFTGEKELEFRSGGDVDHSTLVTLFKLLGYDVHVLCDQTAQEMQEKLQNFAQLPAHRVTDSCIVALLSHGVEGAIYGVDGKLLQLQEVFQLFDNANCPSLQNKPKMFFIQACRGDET
T4 sequence (P42575 348-452 limits assumed): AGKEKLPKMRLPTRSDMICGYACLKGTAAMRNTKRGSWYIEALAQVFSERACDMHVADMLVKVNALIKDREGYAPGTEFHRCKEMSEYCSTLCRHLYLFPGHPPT

[8] = target: T5, Recombinant human caspase-5 (Homo sapiens, UniProt P51878); experiment: M867 potency against recombinant human caspase-5; type: biochemical
T5 sequence (P51878 137-327 limits assumed): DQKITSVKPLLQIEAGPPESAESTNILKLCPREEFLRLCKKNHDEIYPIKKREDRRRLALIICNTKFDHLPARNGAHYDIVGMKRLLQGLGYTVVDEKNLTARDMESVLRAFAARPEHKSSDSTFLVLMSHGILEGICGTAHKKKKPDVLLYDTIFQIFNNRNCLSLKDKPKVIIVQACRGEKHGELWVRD
T5 sequence (P51878 347-434 limits assumed): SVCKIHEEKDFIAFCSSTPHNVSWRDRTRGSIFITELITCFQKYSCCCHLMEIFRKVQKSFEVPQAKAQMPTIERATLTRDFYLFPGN

[9] = Drug levels in plasma, blood and spleen of rats under continuous i.v. infusion; type: in vivo; details: rat, intravenous, 2 mg/kg/h
Method in brief: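 Test compound was given to rats by continuous i.v. infusion after a 2 ml/kg bolus, delivered at 2 ml/h/kg for 24 h. Dose rates were 2 mg/kg/h for plasma and spleen levels, and 0.5 or 1.5 mg/kg/h for blood levels.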

caspase-3 processing = experiment: Caspase-3 Western blotting on thymus extracts of CLP rats dosed with M867; type: in vivo, rat; details: all M867 doses
Method in brief: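 Female Sprague-Dawley rats (250–300 g) had CLP via a 20-gauge through-and-through cecal puncture with a silk wick. Test compound was given as an i.v. femoral catheter bolus (2 ml/kg) then infused at 0–10 mg/kg/h for 24 h (vehicle n = 6; n = 1 per dose). Thymus lysates (40 μg, heat-denatured) were run on 10–20% SDS-PAGE and probed with rabbit anti-caspase-3 (1:2,000) and HRP anti-rabbit, with chemiluminescent detection.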

[10] = target: T6, Recombinant human caspase-3 (Homo sapiens, UniProt P42574); experiment: M867 potency against recombinant human caspase-3; type: biochemical
T6 sequence (P42574 29-175 limits assumed): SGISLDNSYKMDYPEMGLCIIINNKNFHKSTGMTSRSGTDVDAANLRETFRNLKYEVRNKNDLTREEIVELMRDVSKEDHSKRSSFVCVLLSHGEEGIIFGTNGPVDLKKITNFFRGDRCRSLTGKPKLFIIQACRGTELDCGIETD
T6 sequence (P42574 176-277 limits assumed): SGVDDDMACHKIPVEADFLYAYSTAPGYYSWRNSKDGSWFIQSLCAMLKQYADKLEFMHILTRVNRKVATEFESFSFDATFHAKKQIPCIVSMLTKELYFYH

[11] = system: basal apoptotic parameters; experiment: Basal apoptotic parameters in sham-operated animals; type: in vivo, rat; details: sham-operated animals (unpublished data)
[12] = target: T7, Recombinant human caspase-6 (Homo sapiens, UniProt P55212); experiment: M867 potency against recombinant human caspase-6; type: biochemical
T7 sequence (P55212 24-179 limits assumed): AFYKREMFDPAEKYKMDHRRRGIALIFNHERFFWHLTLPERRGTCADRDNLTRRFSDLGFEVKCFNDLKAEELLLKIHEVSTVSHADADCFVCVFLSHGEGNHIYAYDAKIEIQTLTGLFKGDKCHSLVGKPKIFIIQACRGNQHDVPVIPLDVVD
T7 sequence (P55212 194-293 limits assumed): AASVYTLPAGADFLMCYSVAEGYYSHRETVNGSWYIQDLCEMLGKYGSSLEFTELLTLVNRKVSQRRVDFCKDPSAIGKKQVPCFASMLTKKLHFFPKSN

[13] = system: αII-spectrin cleavage in thymocytes; experiment: αII-spectrin cleavage in the thymus of CLP-induced septic rats; type: in vivo, rat; details: for Spectrin cleavage OD (±SE): thymus 24 h
Method in brief: as §1

[14] = target: T8, Recombinant human caspase-4 (Homo sapiens, UniProt P49662); experiment: M867 potency against recombinant human caspase-4; type: biochemical
T8 sequence (P49662 81-270 limits assumed): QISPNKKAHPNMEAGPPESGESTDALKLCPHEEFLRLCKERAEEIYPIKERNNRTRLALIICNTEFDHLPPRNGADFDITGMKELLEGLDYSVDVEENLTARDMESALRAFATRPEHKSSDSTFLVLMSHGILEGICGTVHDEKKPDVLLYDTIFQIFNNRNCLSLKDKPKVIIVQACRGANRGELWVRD
T8 sequence (P49662 290-377 limits assumed): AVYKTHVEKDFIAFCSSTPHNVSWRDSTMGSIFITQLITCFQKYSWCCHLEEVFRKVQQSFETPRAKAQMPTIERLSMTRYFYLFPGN

[15] = system: αII-spectrin cleavage in cultured primary rat thymocytes; experiment: αII-spectrin cleavage in cultured primary rat thymocytes; type: cell-based; details: read-out: IC50 spectrin, average of two to four experiments (single for zVAD-fmk and M808)
Method in brief: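 Rat thymocytes, isolated by tissue grinding in cold PBS/glucose/glutamine/1% FBS and filtered, were kept 24 h at 10 × 10^6 cells/ml in CytoSF4 with l-glutamine and antibiotics over a test compound concentration series. The read-out is the caspase-3-generated p120 αII-spectrin neoepitope. IC50 from a 4-parameter curve fit.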

[16] = crude extrapolation, septic rats (Fig. 4)
[17] = septic rats, continuous i.v. infusion

in vivo IC50 DNA fragmentation [1, 16]: 2 mg/kg/h
Ki [2]: 29.5 µM
Ki [4]: 0.107 µM
Ki [5]: 4.03 µM
Ki [6]: 0.0089 µM
Ki [7]: > 100 µM
Ki [8]: 0.805 µM
concentration at 24 h ([9]; plasma): 650 ± 180 nM
concentration at 24 h ([9]; spleen): 370 ± 100 nM
Ki [10]: 0.0014 µM
Ki [12]: 3.44 µM
in vivo IC50 αII-spectrin cleavage [13, 16]: 0.5 mg/kg/h
Ki [14]: 0.495 µM
Structure (SMILES): CCCCCN(C)CC(=O)[C@H](CC(=O)O)NC(=O)[C@H](CC)n1cc(C(C)(C)C)nc(NCc2nonc2C)c1=O [M867, (3S)-3-({(2S)-2-[5-tert-butyl-3-{[(4-methyl-1,2,5-oxadiazol-3-yl)methyl]amino}-2-oxopyrazin-1(2H)-yl]butanoyl}amino)-5-[methyl(pentyl)amino]-4-oxopentanoic acid]
reduction of DNA fragmentation in thymocytes ([1]; CLP rats, i.v. infusion over 24 h after CLP, first experiment (Fig. 2 D, n = 10)): 57%
Percentage of subdiploid cells (±SE) ([1]; CLP rats, first experiment (n = 10; vehicle 25.12, sham 1.23)): 11.61 ± 2.95%
Percentage of subdiploid cells (±SE) ([1]; CLP rats, second experiment (n = 4-5; vehicle 33.49, sham 0.37)): 13.25 ± 4.70%
drug levels needed to inhibit DNA cleavage compared with αII-spectrin cleavage ([1]; experimental peritonitis, rats): fourfold
doses fully inhibiting DNA fragmentation [1, 17]: above 5 mg/kg/h
effect on DNA fragmentation in dose titration ([1]; septic rats, doses up to 10 mg/kg/h): almost abrogated
effect on DNA fragmentation ([3]; 0.1 μM, cultured thymocytes): without affecting
caspase-3 processing (caspase-3 processing): processed equally well
effect on basal apoptotic parameters [11]: no effect
reduction of αII-spectrin cleavage in thymocytes ([13]; CLP rats, i.v. infusion over 24 h after CLP, first experiment (Fig. 2 C, n = 10)): 88%
Spectrin cleavage OD (±SE) ([13]; CLP rats, first experiment (n = 10; vehicle 0.97, sham 0.21)): 0.30 ± 0.01 OD
Spectrin cleavage OD (±SE) ([13]; CLP rats, second experiment (n = 4-5; vehicle 0.58, sham 0.12)): 0.18 ± 0.01 OD
inhibition of αII-spectrin cleavage ([13]; septic rats, 2 mg/kg/h): almost complete inhibition
doses achieving abolition of αII-spectrin cleavage [13, 17]: below 2 mg/kg/h

IC50 ([3]; read-out: IC50 subdiploid, cultured rat thymocytes, average of two to four experiments (single for zVAD-fmk and M808)): 25 µM
IC50 [15]: 0.6 µM
Structure (SMILES): COC(=O)C[C@H](NC(=O)[C@H](C)NC(=O)[C@@H](NC(=O)OCc1ccccc1)C(C)C)C(=O)CF [zVAD-fmk, zVAD-fluoromethyl ketone, reference compound] (Cbz-Val-Ala-Asp(OMe)-CH2F)
